Values after ≈ are worked out from the molar mass of the structure shown.
Assays:
[1] = system: CCOc1ccc2c(C(F)(F)F)cc(=O)oc2c1; test: 7-EFC O-deethylation, reconstituted system; format: biochemical, rat; conditions: other: enzyme 2B1; 37.0 °C
human 2B6 = conditions: ref Talakad et al., 2009; cited from earlier work
[2] = Solubility limit in aqueous solutions; format: physicochemical
2B37v2 R262K [3] = molecular target: T1, 2B37v2 R262K (Neotoma lepida, UniProt J9JD75, R262K, form not given); test: 7-BR O-debenzylation, reconstituted system; format: biochemical; conditions: enzyme 2B37v2 R262K
2B35v1 [4] = molecular target: T2, 2B35v1 (Neotoma lepida, UniProt J7EVA5); test: 7-BR O-debenzylation, reconstituted system; format: biochemical; conditions: substrate 7-BR; enzyme 2B35v1
T2 sequence (J7EVA5 22-491): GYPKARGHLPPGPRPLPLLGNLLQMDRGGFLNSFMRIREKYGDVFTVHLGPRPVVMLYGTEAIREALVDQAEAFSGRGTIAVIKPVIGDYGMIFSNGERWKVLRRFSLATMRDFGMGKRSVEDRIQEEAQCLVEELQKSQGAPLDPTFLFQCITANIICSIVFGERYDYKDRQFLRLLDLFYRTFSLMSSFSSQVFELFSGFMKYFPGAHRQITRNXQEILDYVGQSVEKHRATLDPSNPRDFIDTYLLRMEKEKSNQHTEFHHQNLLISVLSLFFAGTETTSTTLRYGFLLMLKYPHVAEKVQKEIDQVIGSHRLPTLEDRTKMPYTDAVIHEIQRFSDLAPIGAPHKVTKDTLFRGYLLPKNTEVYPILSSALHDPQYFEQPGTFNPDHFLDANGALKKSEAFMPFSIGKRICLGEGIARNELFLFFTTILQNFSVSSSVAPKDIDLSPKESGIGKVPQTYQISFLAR
Summary of the method: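 Same His4-tagged enzyme and purification, and same reconstituted system (P450:rat reductase:rat b5 1:4:2). 7-BR 0–10 μM in 50 mM HEPES pH 7.4, 15 mM MgCl2. NADPH 1 mM final started the reaction, 10 min at 37 °C, then methanol quench. Resorufin read at ex 550/em 580 nm, calibrated daily with 0–2 μM resorufin. Steady-state parameters from Michaelis-Menten regression.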

2B37v2 [5] = molecular target: T3, 2B37v2 (Neotoma lepida, UniProt J9JD75); test: 7-BR O-debenzylation, reconstituted system; format: biochemical; conditions: enzyme 2B37v2
rat 2B1 [6] = molecular target: rat 2B1 (Rattus norvegicus, UniProt P00176, E2A/G22K/H23K/K25S/N29K/P24T/R27K); test: 7-BR O-debenzylation, reconstituted system; format: biochemical; conditions: enzyme 2B1
2B37v2 V480L [7] = molecular target: T4, 2B37v2 V480L (Neotoma lepida, UniProt J9JD75, V480L, form not given); test: 7-BR O-debenzylation, reconstituted system; format: biochemical; conditions: enzyme 2B37v2 V480L
2B37v1 [8] = molecular target: T5, 2B37v1 (Neotoma lepida, UniProt J7EWE1); test: 7-BR O-debenzylation, reconstituted system; format: biochemical; conditions: enzyme 2B37v1
2B37v2 V114I [9] = molecular target: T6, 2B37v2 V114I (Neotoma lepida, UniProt J9JD75, V114I, form not given); test: 7-BR O-debenzylation, reconstituted system; format: biochemical; conditions: enzyme 2B37v2 V114I
2B36v1 [10] = molecular target: T7, 2B36v1 (Neotoma lepida, UniProt J7EWE5); test: 7-BR O-debenzylation, reconstituted system; format: biochemical
2B37v1 K262R [11] = molecular target: T8, 2B37v1 K262R (Neotoma lepida, UniProt J7EWE1, K262R, form not given); test: 7-BR O-debenzylation, reconstituted system; format: biochemical; conditions: enzyme 2B37v1 K262R
2B37v1 [12] = molecular target: T5, 2B37v1; test: 7-EFC O-deethylation, reconstituted system; format: biochemical
2B35v1 [13] = molecular target: T2, 2B35v1; test: 7-EFC O-deethylation, reconstituted system; format: biochemical; conditions: substrate 7-EFC; enzyme 2B35v1
Summary of the method: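 Enzyme with C-terminal His4 tag, expressed in TOPP3 cells and purified on Ni-NTA then CM-Sepharose. Reconstituted with rat NADPH-P450 reductase and rat cytochrome b5 (P450:reductase:b5 1:4:2). 7-EFC 0–150 μM in 50 mM HEPES pH 7.4, 15 mM MgCl2. Started with 1 mM NADPH, 10 min at 37 °C, quenched with ice-cold acetonitrile, diluted into 0.1 M Tris pH 9.0. 7-HFC read at ex 410/em 510 nm, calibrated daily with 0–2 μM HFC. Michaelis-Menten fit.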

2B37v2 V480L [14] = molecular target: T4, 2B37v2 V480L; test: 7-EFC O-deethylation, reconstituted system; format: biochemical; conditions: enzyme 2B37v2 V480L
2B37v1 K262R [15] = molecular target: T8, 2B37v1 K262R; test: 7-EFC O-deethylation, reconstituted system; format: biochemical
2B37v2 R262K [16] = molecular target: T1, 2B37v2 R262K; test: 7-EFC O-deethylation, reconstituted system; format: biochemical
2B37v2 V114I/V480L = 2B37v2 V114I/V480L (Neotoma lepida, UniProt J9JD75, V114I/V480L, form not given); test: 7-EFC O-deethylation, reconstituted system; format: biochemical; conditions: enzyme 2B37v2 V114I/V480L
2B36v1 [17] = molecular target: T7, 2B36v1; test: 7-EFC O-deethylation, reconstituted system; format: biochemical; conditions: enzyme 2B36v1
2B37v2 V114I [18] = molecular target: T6, 2B37v2 V114I; test: 7-EFC O-deethylation, reconstituted system; format: biochemical; conditions: enzyme 2B37v2 V114I
2B37v2 [19] = molecular target: T3, 2B37v2; test: 7-EFC O-deethylation, reconstituted system; format: biochemical
rat 2B1 [20] = molecular target: T9, rat 2B1 (Rattus norvegicus, UniProt P00176, E2A/G22K/H23K/K25S/N29K/P24T/R27K); format: binding
T9 sequence (P00176 with tags, fused parts or gaps limits assumed): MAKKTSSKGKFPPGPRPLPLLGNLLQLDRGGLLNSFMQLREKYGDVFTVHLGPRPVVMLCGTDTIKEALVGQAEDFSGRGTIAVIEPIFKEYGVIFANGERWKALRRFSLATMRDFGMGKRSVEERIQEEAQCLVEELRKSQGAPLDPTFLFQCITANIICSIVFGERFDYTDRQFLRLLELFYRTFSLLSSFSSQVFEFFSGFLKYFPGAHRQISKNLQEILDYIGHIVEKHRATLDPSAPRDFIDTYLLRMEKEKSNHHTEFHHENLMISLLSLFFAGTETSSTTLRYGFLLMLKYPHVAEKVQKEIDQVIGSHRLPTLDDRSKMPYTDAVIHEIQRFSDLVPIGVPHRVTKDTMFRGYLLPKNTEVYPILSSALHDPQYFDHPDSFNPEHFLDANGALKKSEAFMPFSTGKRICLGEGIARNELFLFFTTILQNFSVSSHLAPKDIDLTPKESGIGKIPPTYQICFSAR

2B37v1 [21] = molecular target: T5, 2B37v1; conditions: read-out: (+)-α-pinene spectral binding KS; enzyme 2B37v1; 25 °C
[22] = ref Sridhar et al., 2012; cited from earlier work
2B35v1 [23] = molecular target: T2, 2B35v1; conditions: read-out: (+)-α-pinene spectral binding KS; enzyme 2B35v1; 25 °C
2B36v1 [24] = molecular target: T7, 2B36v1; conditions: read-out: (+)-α-pinene spectral binding KS; enzyme 2B36v1; 25 °C
2B37v2 [25] = molecular target: T3, 2B37v2; conditions: read-out: (+)-α-pinene spectral binding KS; enzyme 2B37v2; 25 °C
[26] = read-out: 7-BR O-debenzylation KM
[27] = read-out: 7-EFC O-deethylation KM

Compound “rat 2B1 (Rattus norvegicus; E2A/G22K/H23K/K25S/N29K/P24T/R27K)” has a Km [1] of 32.4 ± 4.9 µM, a kcat [1] of 0.115 ± 0.02 s⁻¹ and a kcat/Km [1] of 3500 M⁻¹ s⁻¹.
In the case of `CN[C@H]1CC[C@@H](c2ccc(Cl)c(Cl)c2)c2ccccc21` [sertraline], the “maximal increase in HSP450 content upon binding” value (from here on “maximal increase”) (human 2B6) is listed as 0.8%.
For `O=c1ccc2nc3ccc(OCc4ccccc4)cc3oc-2c1` [7-BR, 7-benzyloxyresorufin], the solubility [2] was roughly 10 µM (≈ 3.03 µg/mL), the “7-BR O-debenzylation kcat” value (2B37v2 R262K [3]) was 0.18 ± 0.05 min^−^1 and the Km (2B37v2 R262K [3]; [26]) was 9.2 ± 0.7 µM. For the same compound, the O-dealkylation products (2B35v1 [4]) was “not detected”, the “7-BR O-debenzylation kcat” value (2B37v2 [5]) was 0.25 ± 0.06 min^−^1 and the Km (2B37v2 [5]; [26]) was 9.5 ± 0.5 µM. The “7-BR O-debenzylation kcat” value (rat 2B1 [6]) was ~ 4.5 min^−^1, the “7-BR O-debenzylation kcat” value (2B37v2 V480L [7]) was 0.47 ± 0.08 min^−^1 and the Km (2B37v2 V480L [7]; [26]) was 4.5 ± 0.7 µM. The “7-BR O-debenzylation kcat” value (2B37v1 [8]) was 0.16 ± 0.04 min^−^1, the Km (2B37v1 [8]; [26]) was 7.2 ± 0.6 µM and the “7-BR O-debenzylation kcat” value (2B37v2 V114I [9]) was 0.13 ± 0.01 min^−^1. For the same compound, the Km (2B37v2 V114I [9]; [26]) was 5.7 ± 1 µM, the “efficiency for 7-BR O-debenzylation relative to 2B1” value (2B36v1 [10]; 2B36v1 as fraction of 2B1) was 1/40 and the “7-BR O-debenzylation kcat” value (2B36v1 [10]; enzyme 2B36v1) was 0.10 ± 0.03 min^−^1. The Km (2B36v1 [10]; read-out: 7-BR O-debenzylation KM, enzyme 2B36v1) was 1.7 ± 0.3 µM, the “7-BR O-debenzylation kcat” value (2B37v1 K262R [11]) was 0.15 ± 0.07 min^−^1 and the Km (2B37v1 K262R [11]; [26]) was 8.1 ± 0.7 µM.
With `CCOc1ccc2c(C(F)(F)F)cc(=O)oc2c1` [7-EFC, 7-ethoxy-4-(trifluoromethyl)coumarin] the “7-EFC KM lower than 2B1” value (2B37v1 [12]; 2B37v1 vs 2B1) was ~ 25%, the “7-EFC catalytic efficiency higher than for 2B1” value (2B37v1 [12]; 2B37v1 vs 2B1) was ~ 1.8 fold and the “7-EFC kcat higher than that for 2B1” value (2B37v1 [12]; 2B37v1 vs 2B1) was ~ 1.4 fold. For the same compound, the “kcat for 7-EFC-O-deethylation greater than that of 2B1” value (2B37v1 [12]; 2B37v1 vs 2B1) was ~ 50%, the “7-EFC O-deethylation kcat” value (2B37v1 [12]; enzyme 2B37v1) was 10.0 ± 0.3 min^−^1 and the Km (2B37v1 [12]; read-out: 7-EFC O-deethylation KM, enzyme 2B37v1) was 23.5 ± 2 µM. The O-dealkylation products (2B35v1 [13]) was “not detected”, the “7-EFC O-deethylation kcat” value (2B37v2 V480L [14]) was 22.3 ± 2.0 min^−^1 and the Km (2B37v2 V480L [14]; [27]) was 23.9 ± 3.6 µM. For the same compound, the “decrease in 7-EFC kcat” value (2B37v1 K262R [15]; 2B37v1 K262R vs 2B37v1) was ~ 45%, the “reduction of 7-EFC catalytic efficiency” value (2B37v1 K262R [15]; 2B37v1 K262R vs 2B37v1) was ~ 35% and the “7-EFC O-deethylation kcat” value (2B37v1 K262R [15]; enzyme 2B37v1 K262R) was 5.4 ± 0.2 min^−^1. For the same compound, the Km (2B37v1 K262R [15]; read-out: 7-EFC O-deethylation KM, enzyme 2B37v1 K262R) was 19 ± 2.3 µM, the “decrease in 7-EFC catalytic efficiency” value (2B37v2 R262K [16]; 2B37v2 R262K vs 2B37v2) was 85% and the “7-EFC O-deethylation kcat” value (2B37v2 R262K [16]; enzyme 2B37v2 R262K) was 2.0 ± 0.1 min^−^1. For the same compound, the Km (2B37v2 R262K [16]; read-out: 7-EFC O-deethylation KM, enzyme 2B37v2 R262K) was 20.3 ± 2.8 µM, the “7-EFC O-deethylation kcat” value (2B37v2 V114I/V480L) was 20.8 ± 2.8 min^−^1 and the Km (2B37v2 V114I/V480L; [27]) was 32.5 ± 4.4 µM. For the same compound, the “7-EFC O-deethylation kcat” value (2B36v1 [17]) was 3.3 ± 1.0 min^−^1, the Km (2B36v1 [17]; [27]) was 18.3 ± 7 µM and the “7-EFC O-deethylation kcat” value (2B37v2 V114I [18]) was 6.3 ± 1.9 min^−^1. The Km (2B37v2 V114I [18]; [27]) was 120 ± 2 µM, the “kcat for 7-EFC-O-deethylation greater than that of 2B1” value (2B37v2 [19]; 2B37v2 vs 2B1) was 2 fold and the “7-EFC O-deethylation kcat” value (2B37v2 [19]; enzyme 2B37v2) was 14.5 ± 8.3 min^−^1. For the same compound, the Km (2B37v2 [19]; read-out: 7-EFC O-deethylation KM, enzyme 2B37v2) was 20 ± 4.2 µM.
For `COC(=O)[C@H](c1ccccc1Cl)N1CCc2sccc2C1` [clopidogrel], the KS (human 2B6) is listed as “low micromolar” and the “maximal increase” value (human 2B6) is listed as 2.6%.
In the case of `Clc1ccccc1CN1CCc2sccc2C1` [ticlopidine], the KS (human 2B6) is given as “low micromolar” and the “maximal increase” value (human 2B6) is given as 2.3%.
With (+)-α-pinene the “(+)-α-pinene spectral binding %HSP450 Max Δ” value (rat 2B1 [20]; maximum change in high-spin P450 content, enzyme 2B1) was 48.7 ± 1.3%, the “difference spectra type induced” value (rat 2B1 [20]; peak ~388 nm, trough ~420 nm, represented with 2B1, seen with each enzyme) was “Type I” and the Kd (rat 2B1 [20]; read-out: (+)-α-pinene spectral binding KS, enzyme 2B1, 25 °C) was 870 ± 80 nM. For the same compound, the Kd (2B37v1 [21]) was 9330 ± 760 nM, the “log P” value [22] was 4.44 and the Kd (2B35v1 [23]) was 1270 ± 490 nM. It also gave a Kd (2B36v1 [24]) of 580 ± 40 nM and a Kd (2B37v2 [25]) of 910 ± 70 nM.
